Reference: ChEMBL document CHEMBL4513216, “Probing the Open Global Health Chemical Diversity Library for Multistage-Active Starting Points for Next-Generation Antimalarials” (ACS Infect Dis, 2020)

Assay: Toxicity liver stage against HepG2, at 10uM
Type: cell-based
Parameters: test concentration 10 uM, cell line HepG2-A16-CD81EGFP
Conditions: human, HepG2-A16-CD81EGFP cells; read-out: INHIBITION
Procedure, shortened: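 Uninfected HepG2-A16-CD81EGFP cells, 3 × 10^3 per well, 1536-well, plated on prespotted compound at 10 μM final, parasite-free screening media added to match infected plates; puromycin 10 μM positive, DMSO 0.5% negative; run in parallel with 48 h PbLuc assay at 37 °C, 5% CO2; viability by CellTiter-Glo luminescence, normalized to controls.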

| Compound | cytotoxicity at 10 µM [%] |
| --- | --- |
| CN(C)Cc1cc(CC2(NCc3ccccc3Cl)COC2)no1 | 4.14 |
| CS(=O)(=O)NC[C@H]1Cn2c(-c3ccccc3)cnc2CO1 | -2.96 |
| COCCn1c(-c2cccc(OC)c2)cnc1NC(=O)NCC(C)C | 11.4 |
| CN(CCC#N)C(=O)C(C)(C)Oc1ccc(C(N)=O)cc1 | 0.676 |
| COc1ccc2c3c1CN(C(=O)N(C)C)CC3=CC(C)(C)CO2 | 5.21 |
| Cn1cc(-c2nnc3sc(C4CCC4)nn23)cn1 | -13 |
| CSCCC(Nc1nc(C)cc(C)n1)C(=O)NCC1CCOCC1 (configuration not stated) | -3.45 |
| COCCN(Cc1ccoc1)C(=O)c1ccc(Cl)s1 | 12.3 |
| CCSc1ccccc1C(=O)N(CCOC)Cc1ccoc1 | 13.8 |
| COCCN(Cc1ccoc1)S(=O)(=O)c1ccc(OC)c(Cl)c1 | 6.27 |
| Cn1cnc(S(=O)(=O)NCC(O)c2ccc3c(c2)CCO3)c1 (configuration not stated) | -6.28 |
| Cn1cnc(S(=O)(=O)NCCC(O)c2ccc3c(c2)OCO3)c1 (configuration not stated) | -8.71 |
| CCS(=O)(=O)NCc1nc(C)cc(N2CCCC2)n1 | -0.714 |
| N#Cc1ccccc1Cn1cncn1 | 13.1 |
| Cc1ccc(C(=O)N2C[C@H](OCc3cccnc3)[C@H]3COC[C@H]32)cn1 | -1.52 |
| COc1ccc(C2CC(=O)Nc3nc(N4CCOCC4)sc32)cc1 (configuration not stated) | 10.8 |
| O=C1CC(c2cccs2)c2sc(C(=O)O)c(-c3ccccc3)c2N1 (configuration not stated) | -1.66 |
| Cn1cc(I)c(C(=O)NC2CCCCC2)n1 | 18.1 |
| O=C(c1ccc(F)c(F)c1)N1CCCSCC1CN1CCCC1 (configuration not stated) | -0.524 |
| CC1CCc2nc(O)c(C(=O)NCCN(C)C)cc2C1 (configuration not stated) | -13.8 |
| CCOCCCNc1cc(C)nn2cnnc12 | 2.21 |
| CCn1ncc(CNc2[nH]cnc3nncc2-3)c1C | 2.76 |
| FC(F)(F)c1cc(-c2cccs2)nc(N2CCN3CCCC3C2)n1 (configuration not stated) | 10.7 |

| Compound | cytotoxicity at 10 µM [%] |
| --- | --- |
| CC(C)(C(=O)N[C@@H]1CCC[C@@H](O)[C@@H]1O)c1cccc(F)c1 | 4.79 |
| COCCNC(=O)c1cc(C2CC2)nc2onc(C3CCNC3)c12 (configuration not stated) | 7.55 |
| Cc1cnn(CC(C)NCc2cc(C#N)ccc2F)c1 (configuration not stated) | 0.224 |
| CC(C)CC(C)(CNC(=O)c1cnccn1)NC(=O)c1cnccn1 (configuration not stated) | -2.71 |
| CS(=O)(=O)CCn1ccc(NC(=O)Cc2ccccc2Cl)n1 | 13.6 |
| CCc1nc(C)c(C(C)N(C)CCOC)s1 (configuration not stated) | -6.35 |
| COC1CCN(CCNC(=O)NCC(C)c2cccc(C)c2)CC1 (configuration not stated) | -4.47 |
| CNC(=O)c1cccnc1N1CCN(C/C=C/c2ccccc2)CC1 | -9.23 |
| CN(C)c1ccccc1CN1CCC(N2CCCC2=O)CC1 | 5.02 |
| CC(=O)Nc1ccc(CNc2cccc(OCCF)c2)cc1 | -5.35 |
| CC(NC(=O)CCc1nc(C(C)(C)C)no1)c1nnc2n1CCC2 (configuration not stated) | 12 |
| Cn1cc(N2CCC(NC(=O)c3ccccc3Cl)C2=O)cn1 (configuration not stated) | 4.35 |
| Cc1nc(C)n(CC2CCCN2CC(=O)Nc2ccncc2)n1 (configuration not stated) | -1.73 |
| O=S1(=O)CCN(c2nc(C3CC3)ns2)CC1 | 2.37 |
| CC(C)n1cc(CN2CCCN(C(=O)c3ccco3)CC2)cn1 | -2.27 |
| O=C(N1CCC(Oc2ccncc2)C1)C1(c2cccc(F)c2)CC1 (configuration not stated) | -6.52 |
| Cc1nc2n(n1)CC(NCC(=O)NCCCOC(C)C)CC2 (configuration not stated) | -5.03 |
| CN(Cc1ccccc1)CC(C)(C)NC(=O)c1cnns1 | -3.67 |
| CN(C(=O)CN1CCCC1c1cnn(C)c1)C1(C#N)CCCCC1 (configuration not stated) | 1.41 |
| Cc1nc(CNC(=O)NC2CCN(c3ncccc3Cl)C2)no1 (configuration not stated) | 11.9 |
| COc1cccc(NC(=O)N(CCC(F)(F)F)C[C@H](O)CO)c1 | -9.48 |
| CCCN(CCc1cccc(F)c1)c1ccc2nnnn2n1 | 1.44 |
| Cc1ncc(CN(C)CC(O)c2ccc(Br)cc2)s1 (configuration not stated) | 7.12 |

| Compound | cytotoxicity at 10 µM [%] |
| --- | --- |
| CCc1nc(C(=O)NCc2ccc(N3CCNC(=O)C3)c(F)c2)c[nH]1 | -7.12 |
| COc1ccccc1OCC(=O)NS(=O)(=O)c1ccccc1F | -18 |
| Cc1noc(C)c1CNC(=O)N1CCC(C(O)c2ccccc2)CC1 (configuration not stated) | -9.41 |
| COCCn1ccc(NC(=O)Nc2cccnc2)n1 | -12.3 |
| COc1ccc(CCN2CCN(C(=O)c3scnc3C)CC2)cc1 | -8.31 |
| CNC(=O)COc1ccc(CNCc2ccc(F)cc2F)cc1 | -8.6 |
| Cc1noc(C)c1CN1CCC2(CC1)NC(=O)CC2c1ccncc1 (configuration not stated) | 0.635 |
| Cc1ccccc1[C@@H]1CN(Cc2nc3ncccn3n2)C[C@H]1C(=O)O | -6.55 |
| CCCNc1ncc(CN2CCN(C)C(=O)C2C)cn1 (configuration not stated) | 12.9 |
| Cc1cc(-c2cc(S(=O)(=O)N3C[C@H](C4CC4)[C@@H](N)C3)c(C)s2)[nH]n1 | 2.47 |
| Cc1cc(C)nc(N2CCC(C(=O)O)(n3ccc(C(C)(C)C)n3)CC2)n1 | -5.6 |
| FC(F)(F)CCc1ccnc(N2CCN(Cc3ccccn3)CC2)n1 | -27 |
| CN1CCC(c2nnc(CN3CCCCC3)n2C)CC1 | 16.4 |
| O=C(O)c1cc(-c2cc[nH]n2)cc(S(=O)(=O)N2CCCCCC2)c1 | -4.88 |
| COc1ccc(F)cc1NC(=O)NCC1(C)COC1 | 6.26 |
| N#Cc1cccc(CN2C(=O)C3(CCNCC3)Nc3ccccc32)c1 | 0.529 |
| COc1cccn(CC(=O)N(C)CCCOc2c(C)cccc2C)c1=O | 5.27 |
| O=C(N[C@@H]1CCNC[C@H]1O)c1ccc(F)c(F)c1 | 5.79 |
| CCC(CO)N(Cc1ccco1)Cc1c(C)nn(C)c1Cl (configuration not stated) | 7.4 |
| Cc1nc(C)c(C)c(N2CCC(O)(c3ccc(F)cc3)CC2)n1 | -6.08 |
| Cc1nn(C)c(Oc2ccc(Cl)cc2)c1CN1CC[C@H](CO)[C@@H](O)C1 | -10.5 |
| COCCN1CC(Nc2nc(C3CCCC3)nc3c2cnn3C)CC1=O (configuration not stated) | -1.18 |
| CCN(Cc1cc(Cl)c(O)c(OC)c1)Cc1nc(COC)no1 | 1.29 |

| Compound | cytotoxicity at 10 µM [%] |
| --- | --- |
| N[C@@H]1CC[C@@H](NC(=O)c2ccccc2OC(F)(F)C(F)F)C1 | -4.85 |
| COc1ccc(N2CCN(C[C@@H](C)CO)CC2=O)cc1 | 1.99 |
| CC(C)(C)c1ncc(S(C)(=O)=O)c(C2CCCNC2)n1 (configuration not stated) | -12.7 |
| COc1cccc2ccc(CN3CCN(c4ccncc4)CC3)nc12 | -1.36 |
| CN1CCN(C(=O)N2CCCC(c3nccn3CC3CCC3)C2)CC1 (configuration not stated) | 6.64 |
| CCc1nnc(CNC(=O)CCCN2CCCCC2)s1 | -15.4 |
| COCC[C@]1(O)CCN(CC(=O)NCc2ccccn2)C[C@H]1C | 7.8 |
| COCCN(C)Cc1cc(Cl)ccc1OCC(O)CN1CCCCCC1 (configuration not stated) | 1.76 |
| OC1CCN(C2CCN(Cc3cnc(-c4cccs4)nc3)CC2)CC1 | -9.77 |
| Cc1c(CNC(=O)C2CCCCCN2C)oc2ccccc12 (configuration not stated) | 11.4 |
| CSCCCNC(=O)c1coc(Cn2cnc3ccccc32)n1 | -6.33 |
| Cc1ccccc1CN1CC[C@@]2(O)CCN(C(=O)C3CCC3)C[C@H]2C1 | 27.9 |
| OCc1ccc(CN2CCC(n3cc(-c4ccsc4)nn3)CC2)o1 | 6.77 |
| Cc1nc2sccn2c1C(=O)N1CCn2nc(C(=O)NC3CC3)cc2C1 | 9.63 |
| CC(C)(C)n1cc(C2=CCN(CCNC(N)=O)CC2)cn1 | -3.51 |
| CN1CCC(N(CCc2ccccc2)C(=O)c2ccc(CO)cc2)CC1 | 1.63 |
| COc1ccccc1OC1(C(=O)O)CCN(c2cc(C)nc(C)c2)CC1 | 2.65 |
| CNC(=O)CC1CCN(Cc2nc(-c3ccc(SC)cc3)oc2C)CC1 | -8.97 |
| O=C(NC(CO)CO)c1coc(COc2cccc(F)c2)n1 | 12.5 |
| COc1ccc(C(=O)C2CCCN(CCCn3cccn3)C2)c(OC)c1 (configuration not stated) | -12.2 |
| Cc1nc(C)n(C2CCCN(C(=O)COc3ccccc3)C2)n1 (configuration not stated) | -2.51 |
| Cc1ccccc1-n1c(C)cc(C(=O)N2CCn3c(C)nnc3C2)c1C | -8.51 |
| O=C(CCc1ccco1)Nc1cc(C(F)(F)F)c[nH]c1=O | 13.9 |

| Compound | cytotoxicity at 10 µM [%] |
| --- | --- |
| CCC1CCCCN1Cc1nc2c(cnn2C)c(=O)[nH]1 (configuration not stated) | -3.18 |
| COc1ccccc1C(=O)NS(=O)(=O)c1cccc(C#N)c1 | -6.52 |
| O=S(=O)(NCc1ccccc1Cn1cncn1)N1CCCCC1 | 2.6 |
| Cc1nn(C)c(Cl)c1C1CCCN1C(=O)c1cnccn1 (configuration not stated) | -4.73 |
| CCn1nc2c(cc1=O)CN(Cc1nnc(C3CC3)o1)CC2 | -16.2 |
| Cn1nc2c(cc1=O)CN(Cc1nc(C3CC3)no1)CC2 | -10.8 |
| CN(C)CC1CN(Cc2coc(-c3ccccc3Cl)n2)CCO1 (configuration not stated) | -1.15 |
| O=C(c1cnc(C2CC2)s1)N1CCCCC1Cn1cccn1 (configuration not stated) | 2.43 |
| COc1ccccc1C(=O)N1CCCC1Cn1cc(C)cn1 (configuration not stated) | -6.49 |
| COc1ccc(C)cc1CN1CCCC1Cn1nc(C)nc1C (configuration not stated) | 6.57 |
| CNC(=O)[C@@H](CC(C)C)N1CCC[C@H]1C(=O)N(C)Cc1ccccc1 | 6.14 |
| CN(C)C(=O)CN1C[C@H]2CN(Cc3cccc(F)c3)C(=O)[C@H]2C1 | -79.5 |
| O=C(c1ccco1)N1C[C@H]2CCCN(CC3CC3)[C@H]2C1 | 2.36 |
| Cn1nccc1C(=O)N1CC[C@]2(C[C@H](OCc3ccccn3)CO2)C1 | -80.6 |
| COCC1CN(Cc2cnn(C)c2)Cc2nn(C)cc21 (configuration not stated) | -82.8 |
| O=C(c1ccsc1)N1CCC2(CC1)COCCN(Cc1ccncc1)C2 | -89.6 |
| COCCN(C)C1COC2(CCN(Cc3ccccn3)CC2)C1 (configuration not stated) | -73.4 |
| CN(C)c1ncc2c(n1)C1(CCN(Cc3ccccc3)C1)COC2 (configuration not stated) | -5.07 |
| O=C1CO[C@@H]2CN(C3CCOCC3)C[C@H]2N1Cc1cccc(F)c1 | -77 |
| CN1CCN(Cc2cn3c(n2)CN(C(=O)c2ccccn2)CC3)CC1 | -5.7 |
